Results from ChEMBL document CHEMBL1158813, “Diastereomeric quinolinone alkaloids from the marine-derived fungus Penicillium janczewskii” (2005).

What was measured:
Assay type in all cases: functional
Details in all cases: read-out: Activity
A549 = test: Cytotoxicity against human A549 cells assessed as cell viability at 10 ug/mL by SRB assay
Summary of the method: (§1)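 SRB assay. Cells were plated at 5000–10 000 cells/well, depending on doubling time, and grown 24 h before compound addition. Compounds were dissolved in MeOH or DMSO and tested at 1 µg per 100 µL well (10 µg/mL) in complete medium for 48 h. Cells were fixed with cold TCA for 30 min on ice, at 10% final for adherent cells and 16% for suspension cells. Plates were stained with 0.4% SRB in 1% acetic acid for 10 min at room temperature, dye was solubilized in 10 mM Tris/KOH pH 10.5, and A550 was read.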

DU-145 = test: Cytotoxicity against human DU145 cells assessed as cell viability at 10 ug/mL by SRB assay; summary of the method: as §1
K562 = test: Cytotoxicity against human K562 cells assessed as cell viability at 10 ug/mL by SRB assay; summary of the method: as §1
HT-29 = test: Cytotoxicity against human HT-29 cells assessed as cell viability at 10 ug/mL by SRB assay; summary of the method: as §1
SK-MEL-2 = test: Cytotoxicity against human SK-MEL-2 cells assessed as cell viability at 10 ug/mL by SRB assay; summary of the method: as §1
SK-OV-3 = test: Cytotoxicity against human SKOV3 cells assessed as cell viability at 10 ug/mL by SRB assay; summary of the method: as §1
CAKI-1 = test: Cytotoxicity against human Caki1 cells assessed as cell viability at 10 ug/mL by SRB assay; summary of the method: as §1
MDA-MB-231 = test: Cytotoxicity against human MDA-MB-231 cells assessed as cell viability at 10 ug/mL by SRB assay; summary of the method: as §1

SMILES | viability at 10 µg/mL (A549) [%] | viability at 10 µg/mL (DU-145) [%] | viability at 10 µg/mL (K562) [%] | viability at 10 µg/mL (HT-29) [%] | viability at 10 µg/mL (SK-MEL-2) [%] | viability at 10 µg/mL (SK-OV-3) [%] | viability at 10 µg/mL (CAKI-1) [%] | viability at 10 µg/mL (MDA-MB-231) [%]
COc1ccc([C@@]2(O)c3ccccc3NC(=O)[C@H]2O)cc1 | 56.3 | 50.6 | 52.4 | 58.8 | 55.2 | 44.6 | 80.3 | 52.9
COc1ccc([C@@]2(O)c3c(ccc(CC=C(C)C)c3O)NC(=O)[C@@H]2OC)cc1 [PENIPREQUINOLONE] |  | 30.8 |  | 4 |  | 20.2 |  | 8.4
COc1ccc([C@@]2(O)c3ccccc3NC(=O)[C@@H]2O)cc1 | 56.8 | 48.4 | 36.6 | 32.8 | 39 | 8.1 | 65.1 | 31.8
